# According to paper PMC3744103 (Molecular cancer therapeutics, 2013):
# Several values for one entry are separate records, joined by “and”; a condition that tells them apart may be missing. Equal values may be shown once.
# Columns and labels:
# [1] = tested on: cardiac hypertrophy; conditions: by anti-oxidative activity; cited from earlier work
# [2] = tested on: Cyclin D1 protein expression in RT4 cells; assay: Western blotting of Cyclin D1; assay type: cell-based, human; conditions: low grade RT4 cell line, 24h
# [3] = tested on: UMUC3 (GFP) and UMUC3 (GFP-Cyclin D1) cells; assay: Anchorage-independent growth in soft agar, stable transfectants; assay type: cell-based, human; conditions: UMUC3 (GFP) vs UMUC3 (GFP-Cyclin D1) in soft agar
# Outline: (§1)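 UMUC3 cells (DMEM, 10% FBS; stable GFP or GFP-Cyclin D1 transfectants made by co-transfection with pSuper vector) were seeded at 1×10^4 per well in 0.33% soft agar in 10% FBS BME, with or without test compound, over a 0.5% agar bottom layer. Vehicle was 0.1% DMSO. Cultures were kept at 37°C, 5% CO2 for 21 days. Colonies over 32 cells were counted by microscope as colonies per 10,000 seeded cells (mean±SD, 3 experiments).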
# [4] = tested on: Cyclin D1 protein expression in RT112 cells; assay: Western blotting of Cyclin D1; assay type: cell-based, human
# [5] = tested on: UMUC3(GFP-Cyclin D1) cells; assay: Cell cycle analysis by flow cytometry in stable transfectant; assay type: cell-based, human; conditions: ISO 24 h, control 51.01%
# [6] = tested on: Cyclin D1 protein expression in Cl41 cells; assay: Western blotting of Cyclin D1; assay type: cell-based, mouse; conditions: normal Cl41 cell line, 24h
# [7] = tested on: RT4 cells; assay: Cell viability, ATPase activity assay; assay type: cell-based, human; conditions: read-out: IC50, cell viability; RT4, ISO 5–60 μM, 48 h, n=3
# [8] = tested on: UMUC3 cells; assay: Cell morphology observation; assay type: cell-based, human; conditions: UMUC3, 20 μM ISO, 24 hours
# [9] = tested on: SP1-dependent transcriptional activity in UMUC3 cells; assay: SP1 luciferase reporter assay; assay type: cell-based, human; conditions: UMUC3 stable reporter, ISO 5μM, P<0.01
# Outline: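 A reporter with three consensus SP1 sites was stably co-transfected with pRL-TK and pSuper into UMUC3 cells. Cells were seeded at 1×10^4 per well and, at 80–90% confluence, exposed to 5 μM test compound for various times. Lysis buffer was Tris-phosphate pH 7.8 with EDTA, Triton X-100 and glycerol. Dual-luciferase read-out gave relative SP1 activity (means±SE, three independent experiments).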
# [10] = tested on: UMUC3 cells; assay: Cell viability, ATPase activity assay; assay type: cell-based, human
# Outline: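 Cells exposed for 48 h to varying concentrations of test compound, with 0.1% DMSO as vehicle control. Viability read by an ATPase-based assay in three independent experiments. UMUC3 kept in DMEM with 10% FBS at 37 °C and 5% CO2. IC50 given with n=3.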
# [11] = tested on: Cyclin D1 protein expression in UMUC3 cells; assay: Western blotting of Cyclin D1 and cell cycle regulators; assay type: cell-based, human
# [12] = tested on: cyclin d1 mRNA in UMUC3 cells; assay: Semiquantitative RT-PCR; assay type: cell-based, human; conditions: UMUC3, concentration- and time-dependent (24 h; 5 μM time course)
# Outline: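 UMUC3 cells treated with test compound at the indicated concentrations for 24 h, or at 5 μM for the indicated times. Total RNA isolated with TRIzol and reverse transcribed. Cyclin D1 mRNA measured by semiquantitative RT-PCR against GAPDH, with products run on 2% agarose and stained with ethidium bromide.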
# [13] = tested on: SP1 protein expression in UMUC3 cells; assay: Western blotting of cytoplasmic and nuclear extracts for transcription factors; assay type: cell-based, human; conditions: UMUC3, 5 μM ISO, 12 h
# Outline: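 UMUC3 cells in 10-cm dishes were treated with 0.1% DMSO or 5 μM test compound for 12 h. Cytoplasmic and nuclear fractions were prepared with a nuclear/cytosol fractionation kit and stored at −80°C. Immunoblots used an AP-conjugated secondary with ECF detection and GAPDH as loading control. Nuclear SP1 was quantified by scanning relative to C-Jun (n=3).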
# [14] = tested on: SP1 binding to Cyclin D1 promoter in UMUC3 cells; assay: ChIP assay; assay type: cell-based, human; conditions: UMUC3, ISO 5 μM, 12 hours
# Outline: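 Chromatin immunoprecipitation (EZ-ChIP kit) on UMUC3 cells left untreated or given 5 μM test compound for 12 h. Precipitated DNA amplified by PCR with primers covering the SP1-binding region −92 to +27 of the human Cyclin D1 promoter.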
# [15] = tested on: UMUC3 cells; assay: Anchorage-independent growth assay; assay type: cell-based, human; conditions: UMUC3 in soft agar, concentration-dependent, as low as 5 μM, P<0.01
# Outline: as §1
# [16] = tested on: human bladder cancer cells; conditions: cited from earlier work
# [17] = tested on: endogenous Cyclin D1 and exogenous GFP-Cyclin D1 in UMUC3 transfectants; assay: Western blotting in stable transfectants; assay type: cell-based, human; conditions: ISO 24 h
# Outline: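 UMUC3 cells stably transfected with GFP or GFP-Cyclin D1 constructs were treated with test compound for 24 h. Cells were lysed in 10 mM Tris-HCl (pH 7.4), 1% SDS, 1 mM Na3VO4, and protein was quantified by DC assay. Blots were probed with primary antibodies and an AP-conjugated secondary, with ECF detection.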
# [18] = tested on: Cl41 cells; assay: Cell viability, ATPase activity assay; assay type: cell-based, mouse; conditions: normal Cl41 cells, ISO 5–60 μM, 48 h
# [19] = ISO pharmacokinetics in mouse serum, LC/MS/MS; assay type: in vivo, mice; conditions: for Caverage ± SD, serum ISO concentration: mouse serum, 150 mg/kg gastric gavage, n=3
# Outline: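 Male […] mice (20–25 g, 30 total) received 150 mg/kg by gastric gavage; three were killed per time point from 0.033 to 4 h. Serum (centrifuged 4000 rpm, 30 min; stored −20 °C) extracted with methanol, filtered 0.45 μm and run on LC/MS/MS: negative ESI, MRM, m/z 257.0/241.1, naringenin 271.1/151.1. Parameters derived by non-compartmental analysis.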
# [20] = tested on: bovine aortic smooth muscle cells (BASMCs); conditions: cited from earlier work
# [21] = tested on: UMUC3 cells; assay: Cell cycle and apoptosis analysis by flow cytometry; assay type: cell-based, human; conditions: UMUC3, 5 μM ISO; for cells in G0/G1 (growth arrest): control 47.58%
# [22] = tested on: UMUC3(GFP) cells; assay: Cell cycle analysis by flow cytometry in stable transfectant; assay type: cell-based, human; conditions: ISO 24 h, control 62.74%
# [23] = tested on: Cyclin D1 promoter transcriptional activity in UMUC3 cells; assay: Cyclin D1 promoter-driven luciferase reporter assay; assay type: cell-based, human; conditions: ISO 5μM
# Outline: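 UMUC3 cells stably carrying a Cyclin D1 promoter-luciferase reporter were seeded at 1×10^4 per well and treated with 5 μM test compound at 80–90% confluence for the indicated times. Luciferase activity read on a microplate luminometer.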
# [24] = mice, 150 mg/kg oral, non-compartmental model
smiles,measurement,setting,value
"COc1cc(/C=C/c2cc(O)cc(O)c2)ccc1O [ISO, Isorhapontigenin]",cardiac hypertrophy,[1],inhibits cardiac hypertrophy
same,Cyclin D1 expression,[2],slight inhibition
same,inhibition of anchorage-independent growth,[3],reversed by ectopic expression of GFP-Cyclin D1
same,earliest time of significant reduction of Cyclin D1 expression,"[4]; RT112, 5 μM ISO",6 h
same,Cyclin D1 expression,"[4]; high grade RT112 cell line, 24h",markedly inhibition of Cyclin D1 expression
same,cells in G0/G1 (growth arrest),[5],54.61%
same,Cyclin D1 expression,[6],marginal induction of Cyclin D1
same,IC50,[7],38.6 ± 2.9 µM
same,morphologic changes,[8],"shrinkage, rounding, detachment and membrane blebbing"
same,SP1-dependent transcriptional activity,[9],dramatically inhibition of SP1-dependent transcriptional activity
same,cell proliferation,"[10]; UMUC3, 5 μM ISO",inhibition of cell proliferation
same,IC50,"[10]; read-out: IC50, cell viability, UMUC3, ISO 5–60 μM, 48 h, n=3",22.4 ± 3.3 µM
same,earliest time of significant reduction of Cyclin D1 expression,"[11]; UMUC3, 5 μM ISO",6 h
same,Cyclin B1 expression,"[11]; UMUC3, 5 μM ISO, 24 h",slightly reduced
same,"expression of Cyclin A, Cyclin E, Cyclin B1, CDK4, CDK6, P53, P27, P21","[11]; UMUC3, different concentrations of ISO, 24 hours",did not show observable inhibition
same,Cyclin D1 protein expression,"[11]; UMUC3, different concentrations of ISO, 24 hours, vs DMSO",concentration-dependent reduction of Cyclin D1 protein expression
same,cyclin d1 mRNA,[12],marked reduction of cyclin d1 mRNA
same,SP1 protein expression,[13],only downregulated SP1 protein expression
same,"expression, activation or nuclear translocation of C-FOS, P-C-JUN(ser 73), P-C-JUN(ser63), C-JUN, HSF-1, P-ATFII, P-NF-κB p65, NF-κB p65",[13],did not show any observable inhibition
same,SP1 binding to Cyclin D1 promoter region −92~+27,[14],this binding was impaired
same,anchorage-independent growth,[15],markedly inhibited anchorage-independent growth
same,apoptosis,"[16]; UMUC3 and other invasive BC cells, 20μM",induced apoptosis
same,cytotoxic effect,"[16]; human bladder cancer cell lines, concentration lower than 20 μM",do not show cytotoxic effect
same,anchorage-independent growth,"[16]; human bladder cancer cells, 20~60 μM",significant inhibitory effect on anchorage-independent growth
same,endogenous Cyclin D1 vs exogenous GFP-Cyclin D1 protein expression,[17],only downregulated endogenous Cyclin D1 protein expression
same,cell viability,[18],no obvious reduction of cell viability
same,AUC(0-t),[19]; [24],6090 ± 2810 ng·h/mL
same,AUC(0-∞),[19]; [24],6100 ± 2800 ng·h/mL
same,"CLz/F, apparent clearance",[19]; [24],462 ± 172 mL/min/kg
same,"MRT(0-t), mean residence time",[19]; [24],0.70 ± 0.20 h
same,"t1/2z, terminal half-life","[19]; mice, 150 mg/kg oral, non-compartmental model, 150 mg/kg",1.7 h and 1.72 ± 0.27 h
same,"Caverage ± SD, serum ISO concentration",[19]; 0.033 h,6800 ± 2100 ng/mL
same,"Caverage ± SD, serum ISO concentration",[19]; 0.083 h,10740 ± 3520 ng/mL
same,"Caverage ± SD, serum ISO concentration",[19]; 0.170 h,12350 ± 4790 ng/mL
same,"Caverage ± SD, serum ISO concentration",[19]; 0.250 h,9230 ± 4840 ng/mL
same,"Caverage ± SD, serum ISO concentration",[19]; 0.500 h,6220 ± 3600 ng/mL
same,"Caverage ± SD, serum ISO concentration",[19]; 0.750 h,830 ± 800 ng/mL
same,"Caverage ± SD, serum ISO concentration",[19]; 1.000 h,290 ± 240 ng/mL
same,"Caverage ± SD, serum ISO concentration",[19]; 1.500 h,280 ± 140 ng/mL
same,"Caverage ± SD, serum ISO concentration",[19]; 2.000 h,170 ± 120 ng/mL
same,"Caverage ± SD, serum ISO concentration",[19]; 4.000 h,30 ± 10 ng/mL
same,oxLDL-induced proliferation and mitogenesis,[20],inhibitory effect
same,apoptotic cells,[21],did not induce any increases of apoptotic cells
same,cells in G0/G1 (growth arrest),[21]; 12h,57.98%
same,cells in G0/G1 (growth arrest),[21]; 24h,62.62%
same,cells in G0/G1 (growth arrest),[22],74.60%
same,"Cyclin D1 transcription, SP1 mutant reporter",[23]; UMUC3/SP1mut-Cyclin D1-Luc transfectant,did not shown a significant inhibition of Cyclin D1 transcription
same,"Cyclin D1 transcription, WT reporter",[23]; UMUC3/WT Cyclin D1-Luc transfectant,inhibited Cyclin D1 transcription
same,Cyclin D1 promoter transcriptional activity,"[23]; UMUC3 stable reporter, time-dependent, P<0.01",marked inhibition of Cyclin D1 promoter transcriptional activity
